According to ChEMBL document CHEMBL2396559, “Synthesis and preliminary biological evaluation of a compound library of triazolylcyclitols” (2013):
The source made the active and inactive calls. The rule behind the calls is not given here.

Legend:
[1] = Immunosuppressive activity against C57Bl/6 mouse splenic lymphocytes assessed as concanavalin A-induced cell proliferation at > 0.002 nM incubated for 1 hr prior to concanavalin A challenge measured after 48 hrs by resazurin reduction assay relative to control; assay type: functional, Splenic lymphocyte; set-up: scale not given: the % may be the effect or the level left
Outline: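 Splenocytes from male C57Bl/6 mice were plated at 1×10^6 cells/mL, 37 °C, 5% CO2. Compounds at 0.002–200 nM were added for 1 h, then cells were incubated with or without concanavalin A (0.5 µg/mL) for 48 h. Resazurin 0.01% was added for 24 h, then OD read at 570 and 600 nm and proliferation taken as the difference. Compared with ConA plus vehicle. Three animals in triplicate.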

[2] = system: Splenic lymphocyte; assay: Immunosuppressive activity against C57Bl/6 mouse splenic lymphocytes assessed as cell viability at 200 nM after 72 hrs by MTT assay; assay type: functional
Outline: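 Spleens from male 18-week-old C57Bl/6 mice were teased through a strainer, washed in RPMI and resuspended in RPMI with 10% FBS. Cells were counted by trypan blue and cultured in triplicate at 37 °C for 72 h with vehicle (medium, 0.1% DMSO), 10% DMSO or compound at 200 nM. MTT was added for 2 h, formazan dissolved in DMSO and read at 570 nm. Viability taken as % of vehicle after blank subtraction. Three animals.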

[3] = system: Nannizzia gypsea; assay: Antifungal activity against Microsporum gypseum ATCC 24102 assessed as growth inhibition at 10 mg/mL by bioautographic agar overlay method; assay type: functional, organism-based
Outline: (§1)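 Samples at 10 mg/mL spotted on silica gel TLC plates, overlaid with a thin Sabouraud agar film inoculated 50:1 with fresh-culture suspension at 10^6 cells or spores/mL. Incubation time and conditions were set per fungus. Growth-free zones around spots scored qualitatively. Same plate carried DMSO 1% negative control plus amphotericin B and ketoconazol controls.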

[4] = system: Trichophyton rubrum; assay: Antifungal activity against Trichophyton rubrum ATCC 28188 assessed as growth inhibition at 10 mg/mL by bioautographic agar overlay method; assay type: functional, organism-based; outline: as §1
[5] = system: Trichophyton mentagrophytes; assay: Antifungal activity against Trichophyton mentagrophytes ATCC 9533 assessed as growth inhibition at 10 mg/mL by bioautographic agar overlay method; assay type: functional, organism-based; outline: as §1
[6] = system: Cryptococcus neoformans; assay: Antifungal activity against Cryptococcus neoformans ATCC 14116 assessed as growth inhibition at 10 mg/mL by bioautographic agar overlay method; assay type: functional, organism-based; outline: as §1
[7] = system: Nakaseomyces glabratus; assay: Antifungal activity against Candida glabrata ATCC 15126 assessed as growth inhibition at 10 mg/mL by bioautographic agar overlay method; assay type: functional, organism-based; outline: as §1
[8] = system: Candida parapsilosis; assay: Antifungal activity against Candida parapsilosis ATCC 22919 assessed as growth inhibition at 10 mg/mL by bioautographic agar overlay method; assay type: functional, organism-based; outline: as §1
[9] = system: Candida albicans; assay: Antifungal activity against Candida albicans ATCC 90022 assessed as growth inhibition at 10 mg/mL by bioautographic agar overlay method; assay type: functional, organism-based; outline: as §1

Row | Structure (SMILES) | Activity [1] | Activity [2] | growth inhibition (GI) [3] | growth inhibition (GI) [4] | growth inhibition (GI) [5] | growth inhibition (GI) [6] | growth inhibition (GI) [7] | growth inhibition (GI) [8] | growth inhibition (GI) [9]
1 | C#Cc1cccc(-c2cn([C@@H]3C=C(Br)[C@@H](O)[C@@H](O)[C@@H]3O)nn2)c1 | <=30% | inactive | inactive | inactive | inactive | inactive | inactive | Active | inactive
2 | O[C@H]1[C@H](O)[C@@H](n2cc(-c3cccc(-c4cn([C@H]5C=C(Br)[C@@H](O)[C@@H](O)[C@@H]5O)nn4)c3)nn2)C=C(Br)[C@H]1O | <=30% | inactive | inactive | inactive | inactive | inactive | inactive | inactive | inactive
3 | O[C@H]1[C@H](O)[C@H](n2cc(-c3cccc(-c4cn([C@@H]5C=C(Br)[C@@H](O)[C@@H](O)[C@@H]5O)nn4)c3)nn2)C=C(Br)[C@H]1O | <=30% | inactive | inactive | inactive | inactive | inactive | inactive | inactive | inactive
4 | C#Cc1ccc(-c2cn([C@@H]3C=C(Br)[C@@H](O)[C@@H](O)[C@@H]3O)nn2)cc1 | <=30% | inactive | inactive | inactive | inactive | inactive | inactive | Active | inactive
5 | C#Cc1ccc(-c2cn([C@H]3C=C(Br)[C@@H](O)[C@@H](O)[C@@H]3O)nn2)cc1 | <=30% | inactive | inactive | inactive | inactive | inactive | inactive | inactive | inactive
6 | O[C@H]1[C@H](O)[C@H](n2cc(-c3cccc(-c4cn([C@H]5C=C(Br)[C@@H](O)[C@@H](O)[C@@H]5O)nn4)c3)nn2)C=C(Br)[C@H]1O (mixture of isomers) | <=30% | inactive | inactive | inactive | Active | inactive | Active | inactive | inactive
7 | O[C@H]1[C@H](O)[C@@H](n2cc(-c3ccc(-c4cn([C@H]5C=C(Br)[C@@H](O)[C@@H](O)[C@@H]5O)nn4)cc3)nn2)C=C(Br)[C@H]1O | <=30% | inactive | Active | Active | inactive | inactive | inactive | inactive | inactive
8 | C#Cc1cccc(-c2cn([C@H]3C=C(Br)[C@@H](O)[C@@H](O)[C@@H]3O)nn2)c1 | <=30% | inactive | inactive | inactive | inactive | inactive | inactive | inactive | inactive
9 | O[C@H]1[C@H](O)[C@H](n2cc(-c3ccc(-c4cn([C@@H]5C=C(Br)[C@@H](O)[C@@H](O)[C@@H]5O)nn4)cc3)nn2)C=C(Br)[C@H]1O | <=30% | inactive | inactive | inactive | inactive | inactive | inactive | Active | inactive
10 | O[C@H]1[C@H](O)[C@H](n2cc(-c3ccc(-c4cn([C@H]5C=C(Br)[C@@H](O)[C@@H](O)[C@@H]5O)nn4)cc3)nn2)C=C(Br)[C@H]1O (mixture of isomers) | <=30% | inactive | inactive | inactive | inactive | inactive | inactive | inactive | inactive
